The full list was thinned out, with hits kept by preference.
UPR CHOP act: activators of apoptotic CHOP UPR arm, primary screen, cell-based, CHO-CHOP luciferase reporter, luminescence, uHTS; UPR activation; percent of tunicamycin response over DMSO baseline; activation, % at 10 µM; hit rate 0.34% among 330,000;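 active = at 10 µM dose, activation of 40% or more, normalized to positive control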;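 note: 100% = tunicamycin at 10 µg/mL and 0% = DMSO alone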
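System: CHO CHOP reporter cells. Amount: 500 cells per well. Buffer or medium: F12 medium, 10% FBS. Compound dosing: one dose, 10 µM in 0.5% DMSO. Incubation: 6 h compound exposure at 37 °C after overnight seeding. Technique: Steady-Glo luciferase luminescence. Benchmarks: tunicamycin and DMSO controls.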
XBP1 UPR activ: activators of adaptive XBP1 UPR arm, primary screen, cell-based, CHO-XBP1 luciferase reporter, luminescence, uHTS | IRE1-XBP1 UPR activation; percent of tunicamycin response, DMSO as zero | activation, % at 20 µM | hit rate 0.33% among 330,000 | AID 463104, 2010;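 active = versus positive control, 20 µM dose yields 30% or more activation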;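 note: 100% = tunicamycin at 10 µg/mL and 0% = DMSO only wells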
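incubation = overnight seeding at 37 °C, 6 h compound treatment at 37 °C | assay system = CHO-XBP1 cells stably carrying IRE1-XBP1-driven luciferase reporter | input = 1000 cells per well | detection = luciferase luminescence | dosing = single point, 20 µM final compound, 1% DMSO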
697 NFkB inh: inhibitors of PMA/ionomycin-induced NF-kB reporter, 697 cells, primary screen, B-cell NF-kB inhibitor project, cell-based, luminescence, uHTS | 697 B-cell NF-kB luciferase reporter, 16 h | inhibition, % at 4 µM | hit rate 0.33% among 330,000 | AID 435022, 2010; in the data active = inhibition above about 35%
CHOP inh: inhibitors of CHOP promoter induction, primary screen, cell-based, unfolded protein response, luciferase reporter; CHO-K1 CHOP-promoter luciferase, tunicamycin-induced, 15-18 h; inhibition, % at 10 µM; hit rate 3.8% among 220,000; AID 2732, 2010;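 active = compounds that reduced the stress-induced luciferase reporter signal by more than about 70% of percent inhibition, limit read from the data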;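 note: 0% = tunicamycin plus vehicle and 100% = wells without tunicamycin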
Jurkat NFkB inh: inhibitors of induced NF-kB luciferase reporter, primary screen, TCR NF-kB activation inhibitor project, cell-based, luminescence, uHTS | AID 435003, 2010 | hit rate 0.53% among 330,000 | inhibition, % at 4 µM | Jurkat, PMA/ionomycin-induced NF-kB luciferase reporter; in the data active = inhibition above about 50%
The depositor's hits bear a star; / = no result shown.

SMILES	UPR CHOP act	XBP1 UPR activ	697 NFkB inh	CHOP inh	Jurkat NFkB inh
COc1cccc(-c2csc3nnc(SCC(=O)c4ccc(NC(C)=O)cc4)n23)c1	1	-1	28	79*	7
Nc1nc(Nc2cccc(F)c2)nc(NCc2ccco2)c1[N+](=O)[O-]	1	10	-55	84*	-27
CCC(=O)n1nc(NCc2ccccc2OC)nc1NCc1ccccc1OC	-4	-5	5	76*	2
O=C1C(Cl)=C(N2CCCCCC2)C(=O)N1c1ccc(Cl)cc1	2	-5	-7	/	7
Cc1ccc(N(C(=O)CNC(=O)c2cccs2)C(C(=O)NC2CCCC2)c2ccncc2)cc1 (centres undefined)	0	0	-5	/	-2
CC(=O)N(/N=C/c1ccc(C)cc1)c1nc(CCl)cs1	5	6	-2	/	-10
CC(C)(C)c1ccc(/C=N/NC(=S)NC2CCCCC2)cc1	0	6	-50	72*	-30
CCCCC(=O)Nc1nc2ccc3nc(C)sc3c2s1	1	1	-31	44	-12
Cc1ccc(NC(=O)c2cc(=O)[nH]c3ccccc23)cc1	1	-3	2	/	-28
Cc1cccc(NC(=O)c2cccc3c2-c2ccccc2C3=O)n1	-2	-3	0	10	4
Cc1ccc(NC2=CC(=O)C(=O)c3ccccc32)cc1	45*	17	-48	12	-48
Cc1cc2c(N=NC(=O)CCc3ccccc3)c(O)[nH]c2cc1Br	-1	-3	-5	83*	-1
Cc1ccccc1-n1nc2c(c1NC(=O)C1CCCC1)CS(=O)(=O)C2	-1	-6	-12	/	4
CCOC(=O)c1nc2sc(C)c(C)c2c(=O)[nH]1	6	-3	6	3	8
COc1ccc(CCN2CCCn3c2nc2c3c(=O)n(CC(C)C)c(=O)n2C)cc1OC	0	-1	-19	/	-10
c1ccc(CC2CCN(c3ncnc4sccc34)CC2)cc1	/	/	/	74*	/
Cc1cccc(NC(=O)c2nc[nH]c2C(=O)Nc2cccc(C)c2)c1	1	3	3	87*	4
COc1ccc2nc(NC(=O)Nc3cccc4ccccc34)sc2c1	6	9	-57	88*	-18
C=CCN1C(=O)/C(=C/c2ccc(N(C)C)cc2)S/C1=N\c1nnc(CC)s1	/	/	/	104*	/
O=C(Nc1ccccc1Cl)C1CC(=O)N(c2ccccc2)C1 (centres undefined)	0	-2	-11	9	11
O=S(=O)(NCCc1csc(-c2cccnc2)n1)c1ccc(Cl)s1	-2	-3	-4	78*	-12
CC(C)=C1C2CCC1C1C(=O)N(NC(=O)COc3ccc(Cl)c(C)c3)C(=O)C21 (centres undefined)	-2	1	12	71*	9
CCCN(CC(=O)Nc1ccccc1C)C(=O)c1cccc(S(=O)(=O)N2CCN(c3ccccc3)CC2)c1	2	-3	18	/	10
COc1cc(/C=C/c2cc(OC(C)=O)c3ccccc3n2)c(OC(C)=O)c([N+](=O)[O-])c1	-4	0	10	87*	10
Cc1cc(N/N=C/c2ccc(O)cc2O)nc(-n2nc(C)cc2C)n1	/	/	/	-14	/
SMILES	UPR CHOP act	XBP1 UPR activ	697 NFkB inh	CHOP inh	Jurkat NFkB inh
CC(C)CCn1c(SCCc2ccccc2)nc2c1c(=O)[nH]c(=O)n2C	-1	0	21	75*	3
O=C(Nc1cccc(C(F)(F)F)c1)c1cccnc1NCCc1ccccc1	4	3	-12	75*	6
Cc1cccc(C)c1NC(=O)c1cccc2c1-c1ccccc1C2=O	2	2	6	78*	11
Cc1ccc(N/C=C/C(=O)C(C)(C)C)c(O)c1	3	2	14	86*	10
CCOc1cc(CNCCc2ccc(S(N)(=O)=O)cc2)ccc1OCc1ccccc1	/	/	/	12	/
CCN(CC)CCN(C(=O)c1ccc2c(c1)OCCO2)c1nc2cc3c(cc2s1)OCO3	-1	-6	-7	/	-13
O=C1c2cccc3cccc(c23)C(=O)N1/N=C/c1ccc(O)cc1O	0	2	2	70*	-2
Fc1ccccc1OCCCCN1CCCCC1	-1	-1	13	/	6
CCOc1cc(C)c(S(=O)(=O)Nc2ccc(F)cc2)cc1C	0	-2	-2	81*	-7
c1cnc(SCCOc2cccc3ccccc23)nc1	2	3	-98	76*	-90
O=C(COc1cccc(Br)c1)N/N=C1\CCCc2ccccc21	1	-1	-8	75*	-3
Cc1cccc(N(C(=O)c2csnn2)C(C(=O)NC2CCCCC2)c2ccccn2)c1C (centres undefined)	0	-1	18	/	-2
CC(OC(=O)CCc1ccccc1)C(=O)Nc1ccc(Cl)cn1 (centres undefined)	-1	-1	-7	/	12
COc1nc(-c2ccccc2)ccc1-c1noc(-c2ccco2)n1	8	0	-105	11	-71
S=C(Nc1ccc(Oc2ccccc2)cc1)NC1CCCCCC1	/	/	/	37	/
CCCC(=O)Nc1nc2ccc3nc(C)sc3c2s1	5	-1	-13	75*	-10
CC(C)CC1NC(=O)N(Cc2nc3ccccc3s2)C1=O (centres undefined)	1	-2	13	-11	-6
CC(=O)N(Cc1cc(=O)[nH]c2ccccc12)c1ccc(C)cc1	-1	9	17	44	1
O=C(COC(=O)c1ccccc1)NCc1ccco1	0	1	-2	6	-4
Cc1cc(/C=C2/NC(=O)N(Cc3ccccc3F)C2=O)c(C)n1C(C)C	3	4	8	72*	8
O=C1Nc2ccc(S(=O)(=O)NCCCO)c3cccc1c23	2	-3	-3	/	-4
COc1ccc(OC)c(-c2csc(NC(=O)CN3C(=O)C4CCCCC4C3=O)n2)c1 (centres undefined)	0	-1	-6	/	-9
O=C(Oc1ccccc1C(=O)Nc1ccccc1)c1ccc(Br)c([N+](=O)[O-])c1	9	2	14	84*	-14
CC(/C=N/Nc1nc(N2CCCCC2)nc(N2CCCCC2)n1)=C\c1ccccc1	0	-2	-4	73*	-2
Cc1cccc2nc(CNC(=O)CC3C(=O)NCCN3Cc3cccc(F)c3)cn12 (centres undefined)	0	-2	9	/	-2
COc1ccc(C(=O)/C=C/Nc2ccc(S(=O)(=O)Nc3cccc(C(C)=O)c3)cc2)cc1	8	1	-27	79*	-14

Bioassay records as filed in PubChem.
